In the array DNA melting data of Ke et al. (doi:10.1101/2024.01.08.574731):

Tests used:
[1] = folding enthalpy; higher = less favourable; fluorescence melt of hairpins on a sequencing array, two-state fit; settings: sodium 0.088 M
Outline: (§1)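 On a sequenced MiSeq flow cell, library hairpins with annealed Cy3 and quencher oligos were imaged for Cy3 fluorescence in 2.5 °C steps up to 60 °C, in 50 mM Na-HEPES pH 8.0, 25 mM NaCl. Normalisation used pre-quench Cy3 and control constructs. Bootstrapped two-state fits gave melting temperature and folding enthalpy, combined by inverse variance across four replicates and with fitted temperatures raised by 9.35 °C to match UV melts.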

[2] = melting temperature; fluorescence melt of hairpins on a sequencing array, two-state fit, raised by 9.35 °C to match UV melts; settings: sodium 0.088 M
Outline: as §1

GCTGTGGGAAACCGCAGC ((((.((....)).))))
folding enthalpy [1]: -44.6 kcal/mol | Tm [2]: 60.7 °C

GCCGTCCGAAAGGAAGGC (((.(((....))).)))
folding enthalpy [1]: -36.4 kcal/mol | Tm [2]: 67 °C

GGCTACCGAAAGGTGGCC (((.(((....))).)))
folding enthalpy [1]: -35.5 kcal/mol | Tm [2]: 68.8 °C

GGCTGAGGAAACTCGGCC (((.(((....))).)))
folding enthalpy [1]: -46.7 kcal/mol | Tm [2]: 58.3 °C

GTACAAGGAAACTTGCAC ((.((((....)))).))
folding enthalpy [1]: -25.4 kcal/mol | Tm [2]: 34.1 °C

GCTTCAACGAAAGTTAGC (((..(((....))))))
folding enthalpy [1]: -18.7 kcal/mol | Tm [2]: 30.9 °C

GTGGAAGGAAACTTCTGC (..((((....))))..)
folding enthalpy [1]: -14.4 kcal/mol | Tm [2]: 34.1 °C

GCATCCGAAAGGACATGC ((((((....)))..)))
folding enthalpy [1]: -23.1 kcal/mol | Tm [2]: 43.3 °C

GTCCAGACGAAAGTCGAC (((..(((....))))))
folding enthalpy [1]: -11.1 kcal/mol | Tm [2]: 36.9 °C

GATCCCACATGGGATC ((((((....))))))
folding enthalpy [1]: -45.5 kcal/mol | Tm [2]: 60.8 °C

GCGAACGTTCGC ((((....))))
folding enthalpy [1]: -39.5 kcal/mol | Tm [2]: 55.8 °C

GAGTTTGGAAACAAACCC (.(((((....))))).)
folding enthalpy [1]: -18.5 kcal/mol | Tm [2]: 37.3 °C

GCAACGCGAAAGCGAAGC ((..(((....)))..))
folding enthalpy [1]: -12.9 kcal/mol | Tm [2]: 44.9 °C

GAACACGGAAACATGTTC (((((.(....).)))))
folding enthalpy [1]: -28 kcal/mol | Tm [2]: 35.1 °C

GCAGCTGCGAAAGCATGC (((..(((....))))))
folding enthalpy [1]: -11.6 kcal/mol | Tm [2]: 45.1 °C

GAATTCGGAAACGAATTC (((((((....)))))))
folding enthalpy [1]: -35 kcal/mol | Tm [2]: 58.6 °C

GATCTGTCACCAGATC ((((((....))))))
folding enthalpy [1]: -39.4 kcal/mol | Tm [2]: 49.4 °C

GCCTTGCGAAAGCGCGGC (((..((....))..)))
folding enthalpy [1]: -18 kcal/mol | Tm [2]: 57.1 °C

GCTTCGAAAGAAGC (((((....)))))
folding enthalpy [1]: -26.6 kcal/mol | Tm [2]: 66.8 °C

GATCTGACGCCAGATC ((((((....))))))
folding enthalpy [1]: -33.5 kcal/mol | Tm [2]: 48.6 °C

GATATACGAAAGTAAATC (((.(((....))).)))
folding enthalpy [1]: -14.6 kcal/mol | Tm [2]: 33 °C

GCTGATCGAAAGATAGC (((.(((....))))))
folding enthalpy [1]: -23.1 kcal/mol | Tm [2]: 41.5 °C

GGAGCTGGAAACGGCTTC (.(((.(....).))).)
folding enthalpy [1]: -25.9 kcal/mol | Tm [2]: 41.5 °C

GCACGTGGAAACGCGTGC (((((.(....).)))))
folding enthalpy [1]: -45.1 kcal/mol | Tm [2]: 64.6 °C

GGGGTCGGAAACGACTCC ((.((((....)))).))
folding enthalpy [1]: -34.4 kcal/mol | Tm [2]: 59.5 °C

GGCAGCGAAAGCTTGGCC ((((((....)))..)))
folding enthalpy [1]: -23.7 kcal/mol | Tm [2]: 52.7 °C

GCGGTGTTCCGC ((((....))))
folding enthalpy [1]: -20 kcal/mol | Tm [2]: 65.7 °C

GGAACTCGAAAGAGATCC (((.(((....))).)))
folding enthalpy [1]: -34.4 kcal/mol | Tm [2]: 49.5 °C

GTGGAGCGAAAGCTGCAC (((.(((....))).)))
folding enthalpy [1]: -34 kcal/mol | Tm [2]: 62.4 °C

GCATCGCGAAAGCCTTGC (((..((....))..)))
folding enthalpy [1]: -16.7 kcal/mol | Tm [2]: 38.3 °C

GCTATGCGAAAGCTTTGC ((.(.((....)).).))
folding enthalpy [1]: -18.2 kcal/mol | Tm [2]: 43.4 °C

GGCCGTGGAAACACGACC ((.((((....)))).))
folding enthalpy [1]: -36.2 kcal/mol | Tm [2]: 55 °C

GATCAAGCATTGATC ((((((...))))))
folding enthalpy [1]: -47.9 kcal/mol | Tm [2]: 52.1 °C

GATGTTCCGAAAGGAATC (((..(((....))))))
folding enthalpy [1]: -13.2 kcal/mol | Tm [2]: 32.4 °C

GATAGCGAAAGCTCGATC ((((((....)))..)))
folding enthalpy [1]: -10.1 kcal/mol | Tm [2]: 24.8 °C

GGCCTGCGAAAGCATGCC (((.(((....))).)))
folding enthalpy [1]: -28.2 kcal/mol | Tm [2]: 58.4 °C

GAGCTCCGAAAGGAACTC (((.(((....))).)))
folding enthalpy [1]: -27.5 kcal/mol | Tm [2]: 50.6 °C

GATCTTAGTAAGATC ((((((...))))))
folding enthalpy [1]: -27.6 kcal/mol | Tm [2]: 42.5 °C

GCGACGTCGAAAGACCGC (((..(((....))))))
folding enthalpy [1]: -25.4 kcal/mol | Tm [2]: 50.6 °C

GATCGAAGTGTCGATC ((((((....))))))
folding enthalpy [1]: -42.2 kcal/mol | Tm [2]: 51.2 °C

GCTAGTGGAAACGCTAGC (((((.(....).)))))
folding enthalpy [1]: -40.4 kcal/mol | Tm [2]: 52.3 °C

GCTGGGGGAAACCTCGGC ((.(.((....)).).))
folding enthalpy [1]: -28.9 kcal/mol | Tm [2]: 44.4 °C

GATCACCAGGGTGATC ((((((....))))))
folding enthalpy [1]: -36.5 kcal/mol | Tm [2]: 62.2 °C

GTGAGTGGAAACACTCGC (.(((((....))))).)
folding enthalpy [1]: -33.1 kcal/mol | Tm [2]: 54.9 °C

GCCTACCGAAAGGTGGGC (((.(((....))).)))
folding enthalpy [1]: -38.6 kcal/mol | Tm [2]: 69.1 °C

GCATAGCGAAAGCTTGC (((.(((....))))))
folding enthalpy [1]: -22.5 kcal/mol | Tm [2]: 54.3 °C

GTAAGGGCGAAAGCCTAC (((..(((....))))))
folding enthalpy [1]: -8.85 kcal/mol | Tm [2]: 29.7 °C

GTAGTCGAAAGACTTAC ((((((....))).)))
folding enthalpy [1]: -13.2 kcal/mol | Tm [2]: 39.9 °C

GGGCACGAAAGTGCACCC ((((((....)))..)))
folding enthalpy [1]: -10.8 kcal/mol | Tm [2]: 58.2 °C

GATTTGGGAAACCAAACC (.(((((....))))).)
folding enthalpy [1]: -19.4 kcal/mol | Tm [2]: 34 °C

GCGAATCGAAAGATACGC (((.(((....))).)))
folding enthalpy [1]: -44.5 kcal/mol | Tm [2]: 55.5 °C

GCTCCGCGAAAGCTGCGC ((.(.((....)).).))
folding enthalpy [1]: -14.5 kcal/mol | Tm [2]: 44.4 °C

GGACTCGAAAGAGCTTCC ((((((....)))..)))
folding enthalpy [1]: -18.9 kcal/mol | Tm [2]: 35.3 °C

GTCGGCGGAAACGTCGAC ((((.((....)).))))
folding enthalpy [1]: -51.5 kcal/mol | Tm [2]: 62 °C

GTAGTCGAAAGACCTAC ((((((....))).)))
folding enthalpy [1]: -18.9 kcal/mol | Tm [2]: 36.8 °C

GTGTCAGGAAACTAACAC ((((.((....)).))))
folding enthalpy [1]: -20.3 kcal/mol | Tm [2]: 33.5 °C

GCTATGACGAAAGTCAGC (((..(((....))))))
folding enthalpy [1]: -13.2 kcal/mol | Tm [2]: 42 °C

GGATCCGAAAGGATTCC ((((((....))).)))
folding enthalpy [1]: -30.2 kcal/mol | Tm [2]: 51.7 °C

GATCCAGGAAACCGGATC (((((.(....).)))))
folding enthalpy [1]: -33.3 kcal/mol | Tm [2]: 45.7 °C

GCGACGCGAAAGCTTCGC ((((.((....)).))))
folding enthalpy [1]: -45.6 kcal/mol | Tm [2]: 65.2 °C

GAACACGAAAGTGGATTC ((((((....)))..)))
folding enthalpy [1]: -18.6 kcal/mol | Tm [2]: 39.8 °C

GCATATGGAAACATATGC (((((((....)))))))
folding enthalpy [1]: -41.6 kcal/mol | Tm [2]: 56.3 °C

GACAAGGCGAAAGCCGTC (((..(((....))))))
folding enthalpy [1]: -8.66 kcal/mol | Tm [2]: 40.9 °C

GCATCAGGAAACCGATGC (((((.(....).)))))
folding enthalpy [1]: -33.4 kcal/mol | Tm [2]: 50 °C

GGCGGAGGAAACTCCACC ((.((((....)))).))
folding enthalpy [1]: -33.6 kcal/mol | Tm [2]: 48.9 °C

GATCCAGATTTGGATC ((((((....))))))
folding enthalpy [1]: -30 kcal/mol | Tm [2]: 50.4 °C

GAGGCCGGAAACGACCTC ((((.((....)).))))
folding enthalpy [1]: -44.9 kcal/mol | Tm [2]: 52.9 °C

GTGGCGTCGAAAGACCAC (((..(((....))))))
folding enthalpy [1]: -12.9 kcal/mol | Tm [2]: 44.5 °C

CGCGTCGGAAACGAAGCG (((.(((....))).)))
folding enthalpy [1]: -34 kcal/mol | Tm [2]: 56.7 °C

GTCCAGTCGAAAGACGAC (((..(((....))))))
folding enthalpy [1]: -15 kcal/mol | Tm [2]: 34.8 °C

GATCCAATGATGGATC ((((((....))))))
folding enthalpy [1]: -29.3 kcal/mol | Tm [2]: 47.6 °C

GATCTCTAGAGAGATC ((((((....))))))
folding enthalpy [1]: -40.9 kcal/mol | Tm [2]: 51 °C

CTCGGGAAACCGAG (((((....)))))
folding enthalpy [1]: -23.9 kcal/mol | Tm [2]: 56.1 °C

GCCGTCGAAAGACGCGGC ((((((....)))..)))
folding enthalpy [1]: -15 kcal/mol | Tm [2]: 61.3 °C

GCTTGAGGAAACTTGAGC (((..((....))..)))
folding enthalpy [1]: -16.7 kcal/mol | Tm [2]: 33.8 °C

GCGGAGGTCCGC ((((....))))
folding enthalpy [1]: -24.4 kcal/mol | Tm [2]: 56.4 °C

GATCTCTTTCGAGATC ((((((....))))))
folding enthalpy [1]: -28.2 kcal/mol | Tm [2]: 52.2 °C

GCGTGGGCACGC ((((....))))
folding enthalpy [1]: -24.7 kcal/mol | Tm [2]: 57.3 °C

GCCCATGGAAACATGGAC (.(((((....))))).)
folding enthalpy [1]: -15.1 kcal/mol | Tm [2]: 46.7 °C

CTTGGGAAACCAAG (((((....)))))
folding enthalpy [1]: -22.4 kcal/mol | Tm [2]: 45.9 °C

GGAGTCGAAAGACGTCC ((((((....))).)))
folding enthalpy [1]: -14.7 kcal/mol | Tm [2]: 46 °C

GATCACTCTGTGATC ((((((...))))))
folding enthalpy [1]: -35.8 kcal/mol | Tm [2]: 61.6 °C

GTGTTGGGAAACCAGCAC (((.(((....))).)))
folding enthalpy [1]: -43.9 kcal/mol | Tm [2]: 51.4 °C

GTGTTTGGAAACAAGCAC (((.(((....))).)))
folding enthalpy [1]: -30.5 kcal/mol | Tm [2]: 46.6 °C

GATCCAAGACTGGATC ((((((....))))))
folding enthalpy [1]: -28.2 kcal/mol | Tm [2]: 47.4 °C

GGCCATCGAAAGATAGCC (((.(((....))).)))
folding enthalpy [1]: -29.4 kcal/mol | Tm [2]: 48.3 °C

GGGATTGCGAAAGCACCC (((..(((....))))))
folding enthalpy [1]: -14.5 kcal/mol | Tm [2]: 41.2 °C

GCCAATGGAAACATTGAC (.(((((....))))).)
folding enthalpy [1]: -22.2 kcal/mol | Tm [2]: 37.7 °C

GTTACTGGAAACAGTGAC ((.((((....)))).))
folding enthalpy [1]: -27.6 kcal/mol | Tm [2]: 44.9 °C

GATCCCATTTGGGATC ((((((....))))))
folding enthalpy [1]: -37 kcal/mol | Tm [2]: 66.1 °C

GATCTTGACAAGATC ((((((...))))))
folding enthalpy [1]: -38.6 kcal/mol | Tm [2]: 46.1 °C

GTGGTCGGAAACGACTGC (..((((....))))..)
folding enthalpy [1]: -14.3 kcal/mol | Tm [2]: 49.5 °C
